# Experimental data: ChEMBL document CHEMBL1125034, “Design and synthesis of 4H-3,1-benzoxazin-4-ones as potent alternate substrate inhibitors of human leukocyte elastase” (J Med Chem, 1990)
# Tested on: not listed separately
# Test: Alkaline hydrolysis rate of the compound
# Format: ADME
# Summary of the method: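 Alkaline hydrolysis rate constants measured at several pH values at 25 °C. Loss of the long-wavelength UV chromophore (λmax typically 300-345 nm) was followed by spectrophotometer.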
row,SMILES,Log kOH-
1,Cc1cccc2nc(CBr)oc(=O)c12,1.58
2,Cc1cccc2nc(N)oc(=O)c12,-0.05
3,CCOc1nc2cc(N)ccc2c(=O)o1,0.2
4,O=c1oc(N2CCCC2)nc2ccccc12,0.97
5,Nc1nc2ccccc2c(=O)o1,0.53
6,O=c1oc(-c2ccco2)nc2ccccc12,1.94
7,CCOc1nc2cccc(C)c2c(=O)o1,1.31
8,CCOc1nc2cccc(CC)c2c(=O)o1,1.17
9,CCOC(=O)CNc1nc2ccccc2c(=O)o1,1.4
10,CCc1cc(N(C)C)cc2nc(NC(C)C)oc(=O)c12,-1.88
11,Cc1ccccc1CNc1nc2ccccc2c(=O)o1,1.01
12,Cc1cccc2ncoc(=O)c12,1.38
13,CC(=O)N(C)c1nc2ccccc2c(=O)o1,2.57
14,O=c1oc(OCc2ccccc2)nc2ccccc12,1.99
15,CCSc1nc2cc(CC)ccc2c(=O)o1,1.66
16,O=c1oc(-c2cccc([N+](=O)[O-])c2)nc2ccccc12,1.82
17,CCc1cccc2nc(NC(C)C)oc(=O)c12,0.31
18,COc1cc2nc(OCc3ccccc3)oc(=O)c2cc1OC,0.97
19,CCSc1nc2cc3ccccc3cc2c(=O)o1,2.54
20,Cc1ccc2nc(C(F)(F)F)oc(=O)c2c1,3.23
21,CCOc1nc2cccc(C(C)C)c2c(=O)o1,0.96
22,COc1cc2nc(C)oc(=O)c2cc1OC,0.53

# Biological target: T1, Neutrophil elastase (Homo sapiens, UniProt P08246)
# T1 sequence (P08246 whole entry): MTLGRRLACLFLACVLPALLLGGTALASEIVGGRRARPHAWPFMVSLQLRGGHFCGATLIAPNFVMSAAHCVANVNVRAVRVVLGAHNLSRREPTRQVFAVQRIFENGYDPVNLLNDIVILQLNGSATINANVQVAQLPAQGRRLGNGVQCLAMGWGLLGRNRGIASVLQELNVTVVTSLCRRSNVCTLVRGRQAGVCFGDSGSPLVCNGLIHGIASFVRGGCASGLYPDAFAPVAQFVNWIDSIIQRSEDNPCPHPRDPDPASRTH
# Test: Inhibition of human leukocyte elastase
row,SMILES,Ki
1,Cc1cccc2nc(Nc3ccccc3)oc(=O)c12,110 nM
2,CCCCN(CCCC)c1nc2cccc(C)c2c(=O)o1,363 nM
3,Cc1cccc2nc(NCCC(C)C)oc(=O)c12,1550 nM
4,CNc1nc2c(C)cccc2c(=O)o1,97700 nM
5,CCCOc1cc(CC)c2c(=O)oc(NC(C)C)nc2c1,21.4 nM
6,CCOc1nc2c(C)ccc(C)c2c(=O)o1,0.0955 nM
7,CCN(CC)c1nc2ccccc2c(=O)o1,372 nM
8,CC(C)Sc1nc2ccccc2c(=O)o1,7.76 nM
9,COC(=O)[C@H](CC(C)C)NC(=O)[C@H](CC(C)C)Nc1nc2cc(C)cc(C)c2c(=O)o1,39.8 nM
10,COC(=O)[C@@H](NC(=O)[C@H](C)Nc1nc2ccccc2c(=O)o1)C(C)C,182 nM
11,CCc1cccc2nc(N(C(C)C)C(C)C)oc(=O)c12,70.8 nM
12,O=c1oc(SCc2ccccc2)nc2cc3ccccc3cc12,257 nM
13,COc1cc2nc(SC/C=C/c3ccccc3)oc(=O)c2cc1OC,6920 nM
14,O=c1oc(Cc2ccccc2)nc2ccccc12,3630 nM
15,O=c1oc(C(F)(F)C(F)(F)F)nc2ccccc12,110 nM
16,Cc1cccc2nc(N(C(C)C)C(C)C)oc(=O)c12,398 nM
17,CCCc1nc2ccccc2c(=O)o1,2880 nM
18,CCCCN(CCCC)c1nc2cccc(CC)c2c(=O)o1,178 nM
19,Cc1cccc2c(=O)oc(SCc3ccccc3)nc12,110 nM
20,C[C@H](NC(=O)[C@@H]1CCCN1c1nc2ccccc2c(=O)o1)C(N)=O,234 nM
21,COc1nc2cccc(C)c2c(=O)o1,10 nM
22,Cc1cccc2nc(CBr)oc(=O)c12,151 nM
23,CCOc1nc2cc(N)ccc2c(=O)o1,5.75 nM
24,O=c1oc(N2CCCC2)nc2ccccc12,1910 nM
25,CCCCCNc1nc2cccc(C)c2c(=O)o1,3390 nM
26,CCOc1nc2cc(OC)cc(C)c2c(=O)o1,0.398 nM

row,SMILES,Ki
1,COc1cc2nc(SCc3c[nH]c4ccccc34)oc(=O)c2cc1OC,12900 nM
2,Cc1cccc2nc(NCC(C)(C)C)oc(=O)c12,240 nM
3,O=c1oc(-c2ccco2)nc2ccccc12,1780 nM
4,CCOc1nc2cccc(C)c2c(=O)o1,0.115 nM
5,CCOc1nc2cccc(CC)c2c(=O)o1,0.0427 nM
6,CCOC(=O)CNc1nc2ccccc2c(=O)o1,64600 nM
7,CCC(C)(C)Nc1nc2ccccc2c(=O)o1,155 nM
8,CCOC(=O)C(Cc1ccccc1)Nc1nc2ccccc2c(=O)o1 (stereo not drawn),1200 nM
9,CCc1cc(N(C)C)cc2nc(NC(C)C)oc(=O)c12,110 nM
10,Cc1ccccc1CNc1nc2ccccc2c(=O)o1,2820 nM
11,Cc1cccc2ncoc(=O)c12,219 nM
12,CC(=O)N(C)c1nc2ccccc2c(=O)o1,5.75 nM
13,CC(C)[C@H](NC(=O)C1CCCN1c1nc2ccccc2c(=O)o1)C(N)=O (stereo partly drawn),468 nM
14,O=c1oc(OCc2ccccc2)nc2ccccc12,56.2 nM
15,CCNc1nc2ccccc2c(=O)o1,52.5 nM
16,CCSc1nc2cc(CC)ccc2c(=O)o1,20.9 nM
17,O=c1oc(-c2cccc([N+](=O)[O-])c2)nc2ccccc12,4370 nM
18,Cc1cccc2nc(NC3CCCC3)oc(=O)c12,200 nM
19,CCN(CC)c1nc2c(C)ccc(C)c2c(=O)o1,105 nM
20,COc1cc2nc(OCc3ccccc3)oc(=O)c2cc1OC,933 nM
21,CCSc1nc2cc3ccccc3cc2c(=O)o1,72.4 nM
22,COC(=O)[C@@H](CC(C)C)NC(=O)[C@@H](CC(C)C)Nc1nc2cc(C)cc(C)c2c(=O)o1,102 nM
23,Cc1ccc2nc(C(F)(F)F)oc(=O)c2c1,513 nM
24,CCOc1nc2cccc(C(C)C)c2c(=O)o1,0.0708 nM
25,COc1cc2nc(C)oc(=O)c2cc1OC,832000 nM
